Assays:
Homo sapiens [1] = organism: Homo sapiens; assay: Selectivity ratio of Ki for displacement of [3H]CGS21680 from recombinant human A2AAR expressed in HEK293 cell membranes to Ki for displacement of [125I]AB-MEC from recombinant human A3R expressed in CHO cell membranes
[2] = molecular target: T1, Adenosine receptor A1 (Homo sapiens) (UniProt P30542); assay: Displacement of [3H]R-PIA from recombinant human A1AR expressed in CHO cell membranes at 10 uM relative to control
T1 sequence (whole entry): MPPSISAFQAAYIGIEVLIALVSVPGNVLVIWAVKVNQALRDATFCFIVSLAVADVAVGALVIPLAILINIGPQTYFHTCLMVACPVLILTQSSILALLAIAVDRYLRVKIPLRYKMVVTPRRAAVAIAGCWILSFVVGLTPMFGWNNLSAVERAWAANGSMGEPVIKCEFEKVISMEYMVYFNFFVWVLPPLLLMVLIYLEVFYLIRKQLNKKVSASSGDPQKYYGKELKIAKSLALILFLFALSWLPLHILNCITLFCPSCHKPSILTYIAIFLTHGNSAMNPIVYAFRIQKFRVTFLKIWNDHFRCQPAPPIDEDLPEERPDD
Procedure, shortened: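 [3H]R-PIA competition at membranes of CHO cells expressing recombinant human A1AR, with test compound at a single concentration of 10 μM. Adenosine deaminase (3 units/mL) present in the 30 min, 30 °C preincubation and during incubation. Final DMSO ≤2%. Bound radioligand collected on GF/B filters. Reported as % inhibition of specific binding.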

Homo sapiens [3] = organism: Homo sapiens; assay: Selectivity ratio of Ki for displacement of [3H]R-PIA from recombinant human A1AR expressed in CHO cell membranes to Ki for displacement of [3H]CGS21680 from recombinant human A2AAR expressed in HEK293 cell membranes
Homo sapiens [4] = organism: Homo sapiens; assay: Selectivity ratio of Ki for displacement of [3H]R-PIA from recombinant human A1AR expressed in CHO cell membranes to Ki for displacement of [125I]AB-MEC from recombinant human A3R expressed in CHO cell membranes

Row | Compound | Ratio Ki (Homo sapiens [1]) | inhibition [2] | Ratio Ki (Homo sapiens [3]) | Ratio Ki (Homo sapiens [4])
1 | Cn1cc2c(nc(NC(=O)CCCc3cn(CCCCCCNC(=O)c4ccc(-c5c6ccc(=N)c(S(=O)(=O)O)c-6oc6c(S(=O)(=O)O)c(N)ccc56)c(C(=O)O)c4)nn3)n3nc(-c4ccco4)nc23)n1 | 2.83 | – | – | –
2 | Cn1cc2c(nc(NC(=O)Nc3ccc(CC(=O)O)cc3)n3nc(-c4ccco4)nc23)n1 | 7.8 | 4% | > 10 | > 78

From ChEMBL document CHEMBL4715845, “Conjugable A adenosine receptor antagonists for the development of functionalized ligands and their use in fluorescent probes” (Eur J Med Chem, 2020)
